Sampled rows, rich in hits. Any-hit rate of the full collection: about 8.2%.
M1 antag: blocks the rat M1 muscarinic receptor response to acetylcholine | 3.4% of 64,000 active | CHO-M1 cells, Fluo-4 calcium, ACh EC80 antagonist mode; hits give low values | P08482 | B-score at 10 µM;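 active means calcium fluorescence response, raw or row-and-column corrected B-score, differing from the plate sample mean either way at a set confidence level, mostly lower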
Target sequence (P08482 whole entry, looked up): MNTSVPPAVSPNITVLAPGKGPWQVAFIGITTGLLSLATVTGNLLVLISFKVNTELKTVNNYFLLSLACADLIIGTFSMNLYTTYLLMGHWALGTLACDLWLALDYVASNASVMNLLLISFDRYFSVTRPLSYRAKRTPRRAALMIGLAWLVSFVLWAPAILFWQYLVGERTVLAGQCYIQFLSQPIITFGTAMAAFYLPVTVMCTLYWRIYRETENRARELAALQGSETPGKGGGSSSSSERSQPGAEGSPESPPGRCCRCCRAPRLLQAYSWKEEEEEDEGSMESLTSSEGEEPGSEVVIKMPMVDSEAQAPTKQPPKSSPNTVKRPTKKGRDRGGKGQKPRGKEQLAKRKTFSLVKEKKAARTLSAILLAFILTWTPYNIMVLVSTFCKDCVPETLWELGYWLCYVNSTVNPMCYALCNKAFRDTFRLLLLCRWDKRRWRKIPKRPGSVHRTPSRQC
D1 allo mod: allosterically modulates the human D1 dopamine receptor | B-score at 10 µM | HEK293 D1, CRE-luciferase, dopamine EC30 potentiation; actives deviate in either direction | P21728 | 5.9% of 58,000 active;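 active means luminescence count or its row- and column-corrected plate score outside the 99.7% band of the plate's sample wells, on either side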
RORa activator: RORA (human) activation. P35398. CHO-K1 Gal4-RORA LBD luciferase reporter, luminescence; percent increase over mock-subtracted basal signal. activation, % at 10 µM. 1.5% of 65,000 active. AID 560;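 active means activation above the mean of all tested compounds plus 3 SD, cut at about 49% in these data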
HePTP inhibitor: human HePTP phosphatase inhibition; inhibition, % at 20 µM; P35236; recombinant HePTP phosphatase activity, OD absorbance; 0.64% of 110,000 active; in the data active means inhibition above about 50%
SF-1 act: activators of human nuclear receptor SF-1 | CHO-K1 Gal4-SF-1 LBD luciferase reporter; % increase over DMSO SF-1-specific signal | activation, % at 10 µM | 1.9% of 65,000 active | AID 522;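 active means activation above the mean activation of all tested compounds plus 3 SD, cut at about 50% in these data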
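System: CHO-K1 cells with Gal4–hSF-1 LBD chimera plus Gal4-driven luciferase; quantity: 4,000 CHO-K1 cells per well; compound: one dose, 10 µM compound, 1% DMSO; times: 20 h compound treatment, 37 °C; measured by: SteadyLite luciferase luminescence; read-out: percent activation versus DMSO; benchmarks: DMSO and mock-transfected background; replicates: one test per compound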
M1 ag: activates the M1 muscarinic receptor | CHO-M1 cells, Fluo-4 calcium fluorescence, agonist mode; hits give high values | B-score at 10 µM | 3% of 64,000 active;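 active means fluorescence rise, raw or as B-score row- and column-corrected plate score, outside the 99.7% band of its plate's samples, either direction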
M1 antag confirm: M1 muscarinic receptor (rat) antagonism, confirmed. shares compounds with M1 antag. CHO-M1 cells, Fluo-4 calcium, ACh EC80 antagonism; hits give low values. calcium response (max-min fluorescence) at 10 µM. 43% of 1,700 active. AID 677;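 active means calcium response below the same-plate mean of wells given acetylcholine alone at its 80%-effect dose, minus 3 SD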
mGluR4 antag: mGluR4 (human) activity, M1 antagonist secondary assay; shares compounds with M1 antag; CHO-mGluR4 calcium flux, Fluo-4 fluorescence, glutamate EC80; hits give low values; fluorescence response (max-min) at 10 µM; 0.9% of 1,700 active; AID 678;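 active means fluorescence response below the plate's average for near-maximal glutamate wells, less 3 SD of those wells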;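 further: raw unnormalized fluorescence span taken in the window right after glutamate addition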
D1 mod confirm: confirmation of human D1 dopamine receptor allosteric modulators; shares compounds with D1 allo mod; HEK293 D1 CRE-luciferase, dopamine EC30 potentiation; hits give high values; luminescence at 10 µM; 88% of 2,200 active; AID 642;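 active means luminescence in either of two replicates above the same-plate mean plus 3 SD of the low-dose dopamine control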
D1 ag no DA: activates D1 CRE-luciferase signal without dopamine present | shares compounds with D1 allo mod | HEK293 D1 CRE-luciferase, luminescence, no dopamine; hits give high values | luminescence at 10 µM | 0.8% of 1,900 active; in the data active means luminescence above about 3900
Isoprot counter: alters isoproterenol CRE-luciferase response in HEK293 cells. shares compounds with D1 allo mod. HEK293 D1 CRE-luciferase, isoproterenol EC30 counter-screen. calls only at 10 µM. 63% of 2,200 active;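 active means luminescence in either replicate above plate mean of wells with a partly effective reference agonist dose plus 3 SD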;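 further: isoproterenol raises cAMP through native beta-adrenoceptor Gs so signal bypasses D1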
Numbers stand for hits; - = inactive; . = no result shown; + = active, no number.

SMILES | M1 antag | D1 allo mod | RORa activator | HePTP inhibitor | SF-1 act | M1 ag | M1 antag confirm | mGluR4 antag | others
COc1cc(-c2nc(S(=O)(=O)c3ccc(C)cc3)c(N3CCOCC3)o2)cc(OC)c1OC | -13 | 5.4 | - | - | - | - | - | - | D1 mod confirm=8652;D1 ag no DA=-;Isoprot counter=+
CCSc1nc2c(c(=O)n1Cc1ccccc1)SC(C)C2 (stereo not drawn) | -3.7 | 3.4 | - | . | - | - | 373 | - | D1 mod confirm=11532;D1 ag no DA=-;Isoprot counter=-
Cc1ccc(-n2c(=O)[nH]c3c(C(N)=O)nc(-c4ccc(C)o4)nc32)cc1 | - | - | - | - | - | - | . | .
Cc1cc(C)n(-c2nncn2/N=C/c2ccccc2F)n1 | -3.33 | - | - | - | - | - | - | -
OCCN1CCN(Cc2cccc(Oc3ccc(Cl)cc3)c2)CC1 | -2.87 | - | - | - | - | - | 378 | -
Cc1ccc([N+](=O)[O-])cc1/C=N/NC(=O)CSCC(=O)Nc1ccccc1 | . | . | . | - | . | . | . | .
Clc1ccc(-n2nnnc2-c2ccccc2)cc1Cl | -2.6 | 13 | - | - | - | - | - | - | D1 mod confirm=19112;D1 ag no DA=-;Isoprot counter=+
COc1ccc(-c2c(C(=O)O)nc3ccccc3c2C(=O)O)cc1 | . | . | . | - | . | . | . | .
CC(NC(=O)C1CCCN(S(=O)(=O)c2cnc[nH]2)C1)c1ccccc1 (stereo not drawn) | - | - | - | - | - | - | . | .
Cc1cc(C)n(S(=O)(=O)c2ccc(C(C)(C)C)cc2)n1 | -8.7 | - | - | - | - | - | 20 | -
CCN1C(=O)c2ccccc2S(=O)c2ccc(C(=O)N3CCN(C(=O)c4ccco4)CC3)cc21 (stereo not drawn) | -1.34 | . | - | - | - | - | - | -
CCOC(=O)c1ccc(NC(=O)/C(=C\c2cccc([N+](=O)[O-])c2)NC(=O)c2ccccc2)cc1 | . | . | . | - | . | . | . | .
COc1cc(NC(=O)c2cccs2)ccc1NC(=O)c1ccco1 | -2.8 | - | - | - | - | - | - | -
COCc1[nH]nc2c1C(c1ccccc1OC)C(C#N)=C(N)O2 (stereo not drawn) | - | - | - | - | - | - | . | .
CCOC(=O)c1sc(NC(=O)CSc2nnc(-c3ccco3)n2CC)c(C(=O)OCC)c1C | - | - | - | - | - | - | . | .
COc1ccc(CCNC(=O)CSC2=Nc3ccccc3C3=NC(C(C)C)C(=O)N23)cc1OC (stereo not drawn) | -3.5 | - | - | - | - | - | - | -
CCc1cc(C)cc(OCCn2cc(/C=C3/SC(=S)N(C)C3=O)c3ccccc32)c1 | . | . | . | - | . | . | . | .
NCCCCCc1nnc(SCc2cccc(Cl)c2)o1 | -5.2 | - | - | - | - | - | 415 | -
COc1ccc(C(=O)N2CCCN(C)CC2)cc1S(=O)(=O)N1CCCc2ccccc21 | - | - | - | - | - | - | . | .
COc1ccccc1CNC(=O)CS(=O)Cc1nc(-c2ccccc2C)oc1C (stereo not drawn) | -2.7 | - | - | - | - | - | - | -
CCCn1c2c(c(O)c(C(=O)Nc3ncccc3C)c1=O)CCCC2 | -2.3 | . | - | - | - | - | 421 | -
O=C(Nc1ccc2c(c1)OCO2)C1CCN(S(=O)(=O)Cc2ccccc2)CC1 | - | - | - | - | - | - | . | .
c1cncc(-c2nc(NCc3ccco3)c3ccccc3n2)c1 | -2.7 | 7.3 | - | - | - | - | 498 | - | D1 mod confirm=11656;Isoprot counter=+
O=C1c2ccccc2C(=O)N1c1ncc(Cc2ccc(Br)cc2)s1 | . | . | . | - | . | . | . | .
Cc1ccc(-n2ncc(C#N)c2/N=C/N2CCN(C)CC2)cc1 | - | - | - | - | - | - | . | .
SMILES | M1 antag | D1 allo mod | RORa activator | HePTP inhibitor | SF-1 act | M1 ag | M1 antag confirm | mGluR4 antag | others
CCSc1ccccc1C(=O)Nc1cc(C)on1 | -3.79 | - | - | - | - | - | - | -
CCOc1ccccc1N1CC(C(=O)Nc2nccs2)CC1=O (stereo not drawn) | - | . | - | - | - | - | . | .
CCC1CCCCN1CC(=O)Nc1cc(C)nn1-c1nc(C)cc(C)n1 (stereo not drawn) | - | - | - | - | - | - | . | .
Cc1onc(-c2ccccc2)c1C(=O)NC(C)C1CCCO1 (stereo not drawn) | - | . | - | - | - | - | . | .
CCN(C#N)c1nc(NC(C)C)nc(NC(C)C)n1 | -3.5 | 9.7 | - | - | - | - | - | - | D1 mod confirm=22184;D1 ag no DA=-;Isoprot counter=+
COC(=O)Nc1ccc2c(c1)N(C(=O)CCN1CCOCC1)c1ccccc1S2 | -5.2 | 4.3 | - | - | - | - | 495 | - | D1 mod confirm=8120;D1 ag no DA=-;Isoprot counter=-
O=S1(=O)N=C(N2CCc3ccccc3C2)c2ccccc21 | -2.1 | 2.4 | - | - | - | - | 600 | - | D1 mod confirm=6388;D1 ag no DA=-;Isoprot counter=-
Cc1cc(C)cc(NCC(=O)Nc2c(C)cccc2C)c1 | - | - | - | - | - | - | . | .
C=CCn1c(SCC(=O)O)nc2sc3c(c2c1=O)CCC3 | . | . | . | - | . | . | . | .
O=C(C1COc2ccccc2O1)N1CCOCC1 (stereo not drawn) | - | - | - | - | - | - | . | .
CCNc1ncnc2c1oc1ccccc12 | . | . | . | - | . | . | . | .
CCOC(=O)Nc1ccc2c(c1)N(C(=O)CCN1CCOCC1)c1ccccc1S2 | -6.5 | 4.8 | - | - | - | - | 434 | - | D1 mod confirm=10492;D1 ag no DA=-;Isoprot counter=+
COC(=O)Cn1c2ccccc2c2nc(C)sc21 | - | - | - | - | - | - | . | .
CN(C)CCC(=O)c1ccc2c(c1)OCO2 | - | - | - | - | - | - | . | .
CCOc1ccc2[nH]c(=O)c(CN(Cc3cccnc3)C(=O)Nc3ccccc3OC)cc2c1 | - | - | - | - | - | - | . | .
COc1ccc(NC(=O)C(NS(=O)(=O)c2ccc3c(c2)CCCN3C(C)=O)C(C)C)c(OC)c1 (stereo not drawn) | - | . | - | - | - | - | . | .
O=C(Nc1ccccc1)C1CC(=O)N(c2ccc(Br)cc2)C1 (stereo not drawn) | . | . | . | - | . | . | . | .
CC(Cc1cccs1)NC(=O)Nc1ccccc1 (stereo not drawn) | -3.18 | - | - | - | - | - | - | -
CCOC(=O)c1sc(NC(=O)CSc2nncs2)c(C(=O)OCC)c1C | -5 | 4 | - | - | - | - | - | - | D1 mod confirm=6908;D1 ag no DA=-;Isoprot counter=-
Cc1cc(C)cc(NC2=C(Cl)C(=O)N(c3cccc(Cl)c3)C2=O)c1 | . | . | . | - | . | . | . | .
CC(=O)N(Cc1cccnc1)Cc1cc2ccccc2[nH]c1=O | . | - | - | - | - | . | . | .
CCOC(=O)CCc1c(C)nc2c(C)c(-c3ccccc3)[nH]n2c1=O | . | . | . | - | . | . | . | .
